DAT uptake mod: changed hDAT dopamine uptake under cocaine IC80, either direction, primary screen, cocaine antagonist project, cell-based, LLC-PK1 hDAT, [14C]-dopamine uptake, MLSMR. 1.3% of 110,000 active. B-score at 10 µM. Sodium-dependent dopamine transporter (Homo sapiens), Q01959. LLC-PK1 hDAT cells, [14C]-dopamine uptake with cocaine IC80; actives deviate in either direction;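 active = Z score or B-score, a plate-position-corrected score, falls beyond the plate's 99.7% confidence bounds, in either direction; inactive = both scores lie inside the 99.7% bounds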;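 note: scored against the spread of the other compound wells on the same plate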
M1 agonist: M1 muscarinic receptor agonists, primary screen, CHO-M1 cells, Fluo-4 calcium, agonist mode | AID 626, 2007 | B-score at 10 µM | Fluo-4 calcium fluorescence; active compounds read high | 3% of 64,000 active;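 active = fluorescence rise, raw or as B-score row- and column-corrected plate score, outside the 99.7% band of its plate's samples, either direction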
HEK293 NFkB inh: inhibitors of PMA/ionomycin-induced NF-kB reporter, primary screen, antigen receptor NF-kB inhibitor project, cell-based, HEK-293 luciferase reporter, luminescence; AID 465, 2006; inhibition, % at 3 µM; 0.21% of 62,000 active; HEK-293 NF-kB luciferase reporter;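 active = inhibition above the mean of all tested compounds plus 3 SD, cut at about 40% in these data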;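 note: 0% = stimulated DMSO wells and 100% = 10 µM reference inhibitor 5653914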
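Reagent: PMA plus ionomycin mix as NF-kB-activating stimulus. Assay system: NF-kB luciferase reporter HEK-293 cells. Technique: luminescence from luciferase substrate reagent. Incubation: 1 h compound pre-incubation, 16 h PMA/ionomycin at 37 °C. Benchmarks: DMSO only as uninhibited control, 10 µM reference inhibitor as full inhibition. Repeats: tested once.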
M1 antag: antagonists of rat M1 muscarinic receptor; Muscarinic acetylcholine receptor M1 (Rattus norvegicus), P08482; CHO-M1 cells, Fluo-4 calcium, ACh EC80 antagonist mode; active compounds read low; B-score at 10 µM; 3.4% of 64,000 active; AID 628, 2007;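 active = calcium fluorescence response, raw or row-and-column corrected B-score, differing from the plate sample mean either way at a set confidence level, mostly lower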
D1 allo mod: D1 CRE-luciferase signal change, two-sided – cell-based, HEK293 D1, dopamine EC30, D1 allosteric modulator project, primary screen. D(1A) dopamine receptor (Homo sapiens), P21728. dopamine EC30 potentiation; actives deviate in either direction. B-score at 10 µM. 5.9% of 58,000 active;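 active = luminescence count or its row- and column-corrected plate score outside the 99.7% band of the plate's sample wells, on either side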
BAP1 block: inhibitors of BAP1 deubiquitinase, primary screen, biochemical, Ub-AMC fluorescence, kinetic; Ubiquitin carboxyl-terminal hydrolase BAP1 (Homo sapiens), Q92560; recombinant BAP1, Ub-AMC hydrolysis fluorescence kinetic; active compounds read low; calls only at 20 µM; 0.48% of 72,000 active;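 active = activity remaining at or below 50% of control, provided the compound also passes the data quality filters; inactive = the rest, including low values that fail the filters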;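 note: 100% = DMSO wells rate and 0% = substrate alone blank rate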
Target sequence (Q92560 whole entry, looked up): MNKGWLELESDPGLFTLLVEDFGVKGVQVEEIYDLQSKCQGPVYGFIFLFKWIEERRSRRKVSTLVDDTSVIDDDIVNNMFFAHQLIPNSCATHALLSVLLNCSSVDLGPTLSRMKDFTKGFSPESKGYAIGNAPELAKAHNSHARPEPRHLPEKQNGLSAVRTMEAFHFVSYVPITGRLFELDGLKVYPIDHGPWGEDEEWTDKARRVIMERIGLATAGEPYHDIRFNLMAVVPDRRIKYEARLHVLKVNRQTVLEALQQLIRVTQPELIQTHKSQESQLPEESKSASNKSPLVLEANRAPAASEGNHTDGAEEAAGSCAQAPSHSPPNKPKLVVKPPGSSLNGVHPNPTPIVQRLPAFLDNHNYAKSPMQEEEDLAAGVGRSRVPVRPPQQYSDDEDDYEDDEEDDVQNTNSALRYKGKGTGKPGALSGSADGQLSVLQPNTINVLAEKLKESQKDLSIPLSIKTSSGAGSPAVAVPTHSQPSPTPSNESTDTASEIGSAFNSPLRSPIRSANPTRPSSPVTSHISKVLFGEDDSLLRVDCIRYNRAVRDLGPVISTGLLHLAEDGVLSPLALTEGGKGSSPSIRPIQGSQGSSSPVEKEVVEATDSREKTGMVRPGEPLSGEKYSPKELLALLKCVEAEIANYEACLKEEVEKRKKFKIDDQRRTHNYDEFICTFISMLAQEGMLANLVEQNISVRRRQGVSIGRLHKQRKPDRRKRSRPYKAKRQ
M1 agonist conf: rat M1 muscarinic receptor agonists, confirmation, CHO-M1 cells, Fluo-4 calcium, duplicate retest; shares compounds with M1 agonist; Fluo-4 calcium fluorescence, agonist mode; actives lie on both sides; fluorescence change (max-min) at 10 µM; 19% of 1,700 active; AID 1488, 2009;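 active = fluorescence change differs from the solvent-only DMSO control mean at a set confidence level in both duplicate runs; inconclusive = differs from solvent-only control mean in just one of two runs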;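 note: an EC20 dose of acetylcholine follows compound addition during the same imaging run; raw fluorescence intensity difference in instrument units with no normalization to controls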
M4 ag counter: agonist activity at rat M4 receptor, confirmation, counter-screen for M1 allosteric modulator project, cell-based, agonist mode | shares compounds with M1 agonist | CHO M4/Gqi5 cells, Fluo-4 calcium fluorescence; actives lie on both sides | fluorescence change (max-min) at 10 µM | 9% of 1,700 active | AID 1741, 2009;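 active = fluorescence change differing from the plate's solvent-only control wells at 99.7% confidence in both duplicates, whether higher or lower; inconclusive = differs from solvent controls in only one of two duplicates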
The depositor's hits bear a star; i = inactive; ? = inconclusive; nt = no result given; ! = a repeat was not active. Most compounds without a hit are left out; they make up all but 7.2% or so of the library.

SMILES	DAT uptake mod	M1 agonist	HEK293 NFkB inh	M1 antag	D1 allo mod	BAP1 block	M1 agonist conf	M4 ag counter
CCN(Cc1c(O)ccc2c3c(c(=O)oc12)CCC3)C1CCCCC1	nt	nt	nt	nt	nt	i	nt	nt
CS(=O)(=O)N(CC(=O)NCc1ccncc1)Cc1ccc(Cl)cc1	-0.07	2.2*	-5	-0.9	-0.3	i	-5.7	-13
COC(=O)c1cccc(NC(=O)CSc2nnc(COc3ccc(C#N)cc3)n2-c2ccccc2)c1	0.14	3.6*	9	-0.11	-0.043	i	?	-49
Cc1csc(SCC(=O)Nc2cc(C(C)(C)C)nn2-c2ccccc2)n1	0.073	2.5*	16	-1	nt	i	?	-48
Cc1nnc2n(Cc3ccccc3)c(=O)c3c4c(sc3n12)CN(Cc1ccccc1)CC4	nt	-0.46	nt	-0.079	0.7	i	nt	nt
COc1ccc(N=c2oc3cc(OC(C)=O)ccc3cc2C(=O)NC(C)=O)cc1	nt	nt	nt	nt	nt	i	nt	nt
CCOC(=O)C1=C(c2ccccc2)NC(=O)NC1c1ccccc1Cl (stereo not given)	nt	nt	nt	nt	nt	i	nt	nt
Cc1ccc2c(c1)[nH]c1c(N3CCN(Cc4ccccc4)CC3)ncnc12	1.1	3.9*	10	-3.1*	-3.9	nt	-13	?
CCOC(=O)CSc1nnc2c3ccccc3n(CC)c2n1	nt	nt	nt	nt	nt	i	nt	nt
COc1ccc(OC)c(C(c2nnnn2C2CCCC2)N2CCN(c3ccccc3)CC2)c1 (stereo not given)	0.59	-1.7*	20	-0.086	-0.97	i	-16	-51
Cc1cccc(N2CCN(C(=O)c3cc4c(=O)n(C)c5ccccc5c4n3C)CC2C)c1 (stereo not given)	0.068	5.5*	10	-0.023	-4.8*	i	-4.4	-21
Cn1c(Cl)cnc1-c1cc(=O)c2cc(Cl)ccc2o1	nt	nt	nt	nt	nt	i	nt	nt
COc1ccc(C2C(C(=O)OC3CCCC3)=C(C)NC3=C2C(=O)CC(C)(C)C3)cc1OC (stereo not given)	nt	nt	nt	nt	nt	i	nt	nt
CC(=O)c1ccc(OCC(C)C)c(CN2CCCCC2)c1	-0.77	-0.55	4	-2	0.3	i	nt	nt
Cc1cc(NC(=O)c2ccccc2-c2ccccc2C(=O)O)no1	nt	-0.37	21	0.43	nt	i	nt	nt
CCCc1nnc(NC(=O)CCC(=O)N2CCN(CCOc3ccc(C)cc3)CC2)s1	0.24	20*	12	-1.6	-1.6	i	-7.2	-35
CCOC(=O)N1CCN(C2=Nc3cccc4cccc2c34)CC1	1.9	8.5*	-1	-11*	-0.19	i	107*	?
COc1cccc(C(c2nnnn2Cc2ccccc2)N2CCN(C3CCCC3)CC2)c1OC (stereo not given)	-0.77	2.8*	10	-1.7*	-3.5*	i	-14	-35
CCc1ccc(S(=O)(=O)NCCc2cn3ccsc3n2)s1	-0.65	-0.79	-10	-0.42	-0.17	i	nt	nt
Cc1nc(N2CCN(C(=O)c3ccco3)CC2)c2oc3ccccc3c2n1	0.68	-0.022	10	1.1	nt	nt	nt	nt
Cc1ccc2c(c1)-c1c(cnn1CC(=O)N1CCCN(Cc3ccccc3F)C1)CO2	-0.37	3.4*	18	0.05	-2.9*	i	?	-36
CCCn1c(SCC(N)=O)nc2c(c1=O)C1(CCCC1)Cc1ccccc1-2	nt	0.2	nt	0.38	nt	i	nt	nt
COc1cc2c(C(=O)NCCCOC(C)C)cn(CC(C)C)c(=O)c2cc1OC	0.13	nt	5	nt	-0.018	i	nt	nt
CCCCOCCCn1c(-c2ccco2)nc2nc3ccccc3nc21	3.5*	4.2*	12	-0.36	-0.096	nt	?	-43
NC(=O)c1cc(S(=O)(=O)N2CCOCC2)ccc1Cl	nt	nt	nt	nt	nt	i	nt	nt
SMILES	DAT uptake mod	M1 agonist	HEK293 NFkB inh	M1 antag	D1 allo mod	BAP1 block	M1 agonist conf	M4 ag counter
O=C1C2CC=CCC2C(=O)N1c1ccc(Oc2ccc3ccccc3c2)cc1 (stereo not given)	nt	nt	nt	nt	nt	i	nt	nt
O=C(CSc1ccc2ccccc2c1)Nc1cccc(C(F)(F)F)c1	nt	nt	nt	nt	nt	i	nt	nt
O=C1NC(c2ccco2)Nc2sc3c(c21)CCN(Cc1ccccc1)C3 (stereo not given)	1.3	17*	0	-17*	-0.84	i	33	21
COC(=O)c1ccc(-c2sc3nc(N4CCOCC4)c4c(c3c2N)CCCC4)o1	0.026	5.5*	nt	-0.17	-0.11	nt	4.5	-10
Cc1ccc(S(=O)(=O)N2CCN(Cc3nc4sc(C)c(C)c4c(=O)[nH]3)CC2)cc1	0.037	nt	nt	nt	nt	nt	nt	nt
O=C(CN1CCN(S(=O)(=O)c2cc(Cl)ccc2Cl)CC1)Nc1ccc2c(c1)OCCO2	1.8*!	4.1*	8	0.58	2.5	i	-31*	?
O=c1c2ccccc2c(C=Nc2ccc(Cl)cn2)c(O)n1-c1cc(Cl)ccc1N1CCOCC1	1.6	15*	16	0.49	-1.1	nt	-10	-11
O=c1oc2ccccc2n1CCCCCn1c(=O)oc2ccccc21	-0.84	0.34	4	0.19	0.18	i	nt	nt
Cc1cccc(C)c1OCC(=O)Nc1cccc(-c2nnc(-c3ccccc3)o2)c1	1.2	2.2	nt	-1.9	nt	nt	nt	nt
CCOC(=O)C1CCCN(c2c(NCCc3ccc(S(N)(=O)=O)cc3)c(=O)c2=O)C1 (stereo not given)	-0.67	2.3*	8	-1.2	nt	i	-11	-14
O=C1CSC(c2nn(-c3ccccc3)cc2-c2cc3ccccc3oc2=O)N1Cc1ccco1 (stereo not given)	1.1	3.2*	6	-0.25	-0.21	nt	11	-38
Cc1ccc(C2C(C#N)=C(N)Oc3nc(-c4ccccc4)[nH]c32)o1 (stereo not given)	0.056	3.5*	30	-0.14	nt	i	-24*	-35
CN(C)c1ccc(/C=C/c2ccncc2)cc1	0.37	10*	1	-0.014	-0.16	i	111*	150*
Cc1nn2c3ccccc3nc2n1CCN1CCCCC1	nt	nt	nt	nt	nt	i	nt	nt
Brc1ccc(CN2C3=NCCN3c3ccccc32)cc1	nt	nt	nt	nt	nt	i	nt	nt
O=C(Nc1ccccc1F)c1cc2ccccc2oc1=O	nt	nt	nt	nt	nt	i	nt	nt
